Source: PubChem
ABCG2 inh: inhibitors of human ABCG2 transporter, ABCB1 counter-screen; Q9UNQ0; IgMXP3 cells, JC-1 efflux, flow cytometry; inhibition, % at 6.6 µM; 0.1% of 190,000 active; AID 1325;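 active = inhibition above 80%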
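System: two drug-resistant human cell lines, ABCG2 and ABCB1; controls: nicardipine high and DMSO low controls; times: 10 min exposure at 25 °C with rotation, no wash; detection: flow cytometry of retained JC-1 fluorescence; read-out basis: percent efflux inhibition, scaled nicardipine 100% to DMSO 0%; doses: one concentration, 6.6 µM final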
RGS7-Gao: human RGS7-Galphao interaction regulation; Multiplexed bead flow cytometry, RGS7-Galphao binding; actives lie on both sides; binding response (% of control), % at 10 µM; 0.35% of 220,000 active; AID 1439; in the data active = binding response below about 49% or above about 150%; inconclusive = no clear call, values can overlap the other calls; inactive = in between;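 also: fluorescent Galphao held in activated GDP-AlF4 state binding bead-coupled RGS7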
RGS4-Gao reg: modulates binding of RGS4 to human Galphao. 0.33% of 220,000 active. P09471. AID 1415. binding response (% of control), % at 10 µM. Multiplexed bead flow cytometry; actives lie on both sides; in the data active = binding response below about 49% or above about 150%; inactive = in between;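 also: fluorescent Galphao activated with aluminum fluoride binding bead-coupled RGS4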
RGS16-Gao: RGS16-Galphao interaction regulator (human); O15492+P09471; binding response (% of control), % at 10 µM; bead-based flow cytometry RGS16-Galphao binding, fluorescence; actives lie on both sides; 0.38% of 220,000 active; call rule not given here;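 also: Galphao activated by GDP with aluminum fluoride before binding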
Target sequence (O15492 whole entry, looked up): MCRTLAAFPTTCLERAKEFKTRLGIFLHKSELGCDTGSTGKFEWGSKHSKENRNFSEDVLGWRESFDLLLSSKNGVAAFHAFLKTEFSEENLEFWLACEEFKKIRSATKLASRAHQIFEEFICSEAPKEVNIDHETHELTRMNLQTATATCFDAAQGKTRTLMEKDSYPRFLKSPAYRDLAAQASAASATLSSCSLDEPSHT
Target sequence (P09471 whole entry, looked up): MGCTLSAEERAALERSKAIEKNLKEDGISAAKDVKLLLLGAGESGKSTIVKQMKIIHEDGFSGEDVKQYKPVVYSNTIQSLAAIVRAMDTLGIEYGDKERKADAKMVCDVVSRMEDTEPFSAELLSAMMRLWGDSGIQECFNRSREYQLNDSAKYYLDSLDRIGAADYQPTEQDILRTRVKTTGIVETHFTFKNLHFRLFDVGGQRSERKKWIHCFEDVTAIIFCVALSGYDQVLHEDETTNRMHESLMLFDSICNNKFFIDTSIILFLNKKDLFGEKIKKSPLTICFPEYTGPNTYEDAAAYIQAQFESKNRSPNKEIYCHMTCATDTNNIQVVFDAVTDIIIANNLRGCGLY
ABCB1 inh: inhibitors of human ABCB1 transporter, ABCG2 counter-screen; P08183; CCRF-Adr cells, JC-1 efflux, flow cytometry; inhibition, % at 6.6 µM; 0.067% of 190,000 active; in the data active = inhibition above about 40%;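 also: higher value means more JC-1 retained so stronger ABCB1 efflux block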
RGS8-Gao reg: modulates binding of RGS8 to human Galphao. P09471. multiplexed bead flow cytometry; actives lie on both sides. response (percent of control binding), % at 10 µM. 0.34% of 220,000 active; in the data active = response below about 60% or above about 140%; inactive = in between;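 also: Galphao activated as the GDP aluminium fluoride complex binding bead-coupled RGS8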
Each line names hits and unclear results; the compound was inactive in the other large screens; [ ] = remark or other dose. An excerpt weighted towards active compounds, which were near 0.83% of everything screened.

O=C1c2cccc3cccc(c23)C(=O)N1CCN1CCN(CC(O)COc2ccccc2)CC1 (stereo not given)	none
COc1ccc(N(CC(=O)NCc2cccs2)S(=O)(=O)c2cccnc2)cc1	none
COC(=O)c1n[nH]n(-c2cc(Cl)cc(Cl)c2)c1=O	RGS7-Gao inconclusive (no result: ABCG2 inh, ABCB1 inh)
CN(C)c1cccc(NC(=O)c2ccco2)c1	none
O=C(Nc1ccc2c(c1)oc1ccc(S(=O)(=O)N3CCCC3)cc12)C1CC1	ABCG2 inh 110
CC(C)C(=O)NC(NC(=S)Nc1ccc(S(N)(=O)=O)cc1)C(Cl)(Cl)Cl (stereo not given)	none
Cc1cc(NC(=O)CSc2nc3c(c(=O)n2-c2ccc(Br)cc2)SCC3)no1	none
CCOC(=O)N1CCN(C(=O)c2ccc(OC)cc2)CC1	none
CN(C)c1ccc(NC(=O)COC(=O)c2cc(=O)c3ccccc3o2)cc1	none
COC(=O)c1sccc1NC(=O)CC1C(=O)NCCN1C(=O)c1ccc(F)cc1 (stereo not given)	RGS7-Gao inconclusive (no result: ABCG2 inh, ABCB1 inh)
O=C(NCC1CCCO1)c1ccc2c(=O)n(Cc3cccc(Br)c3)c(=S)[nH]c2c1 (stereo not given)	none
COC(=O)c1cccc(C23CC4(C2)[C@H](CN(Cc2cccnc2)[C@@H]4c2ccccc2)C3c2ccc(C(F)(F)F)cc2)c1 (stereo not given in full)	RGS7-Gao inconclusive (no result: ABCG2 inh, ABCB1 inh)
O=C(c1cc2nc(-c3cccs3)cc(C(F)(F)F)n2n1)N1CCCc2ccccc21	ABCG2 inh 100
N#C/C(=C\c1ccc(N2CCOCC2)o1)C(=O)Nc1ccc(O)cc1	none
CCc1nccn1S(=O)(=O)c1cc(Br)ccc1OC	none
O=C(NC1CCCCC1)C(c1ccco1)N(C(=O)c1csnn1)C1CCCC1 (stereo not given)	RGS7-Gao 29, RGS4-Gao reg 36, RGS8-Gao reg 28
COc1ccc(C(=O)C[n+]2ccc(-c3nnc4n3CCC4)cc2)cc1	none
O=S(=O)(Nc1ccc(Cc2ccncc2)cc1)c1ccc(Br)cc1	RGS7-Gao 15, RGS4-Gao reg 22, RGS16-Gao 1.0, RGS8-Gao reg 12
CCOC(=O)C(c1ccccc1)C(Nc1ccccc1)c1ccccn1 (stereo not given)	RGS7-Gao inconclusive (no result: ABCG2 inh, ABCB1 inh)
CCCCCC(=O)NC(=S)Nc1cccc(C(C)=O)c1	none
CCC(C(=O)Nc1ccccc1)c1ccccc1 (stereo not given)	ABCG2 inh 173 (no result: ABCB1 inh)
CC(C)C(=O)OCC(=O)NCc1ccccc1Cl	RGS7-Gao inconclusive
COCCn1c(Cc2ccccc2)nnc1SCC(=O)N(C)C	none
CCOC(=O)c1[nH]c(C)c(C(=O)NCc2cccnc2)c1C	none
CCOC(=O)c1ccccc1NC(=O)Cn1cnc2c1c(=O)n(C)c(=O)n2C	RGS7-Gao -8.2, RGS4-Gao reg -24, RGS16-Gao -15, RGS8-Gao reg 7.8
Cc1ccc(NC(=O)CSc2nc3ccccc3c(=O)n2CCCC(=O)NCCCN2CCOCC2)cc1C	none
CCOC(=O)c1c(NC(=O)CSc2ncnc3ccccc23)sc(C(C)=O)c1C	ABCB1 inh 42
CCn1c(=O)c(C(=O)CN2CCN(S(=O)(=O)c3cc(C)ccc3C)CC2)c(N)n(Cc2ccccc2)c1=O	none
CC1CCN(C(=O)CCCNC(=O)Cn2cnc3sc4c(c3c2=O)CCCC4)CC1	none
CCOc1ccc(OCc2ccc(C(=O)N3CCCC3)o2)cc1	ABCB1 inh 41
CCOC(=O)c1ccc(S(=O)(=O)N2CCN(CC(=O)NC(=O)NC3CCCCC3)CC2)cc1	RGS7-Gao 176[activator], RGS4-Gao reg 188[activator], RGS16-Gao 185[activator], RGS8-Gao reg 152[activator]
CCN1CCc2c(sc(NC(=O)Nc3ccc(Cl)c(Cl)c3)c2C(N)=O)C1	ABCG2 inh 136
O=C(NCc1ccco1)c1ccc2nc3sc4c(c3c(=O)n2c1)CCCC4	none
CCOC(=O)/C(C#N)=C\c1ccc(O)c(OC)c1	none
